Source: ChEMBL document CHEMBL5724801, “EUbOPEN Chemogenomics Library - Multiplex” (2024)
Values joined by “and” are separate entries in the source; they are usually repeats but may differ in a detail not shown here. Equal entries are not always repeated.

system: U2OS; experiment: Multiplex assay against U2OS; assay type: toxicity, cell-based; conditions: human, 12 h, 1 µM, compound concentration 1 uM
Summary of the method: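 Cells stained live at seeding with Hoechst33342, BioTracker Green Microtubule Cytoskeleton Dye, MitoTracker Red and Annexin V Alexa Fluor 680 were imaged on a CQ1 microscope at 37°C and 5% CO2 after compound addition. Their classification by CellPathfinder machine-learning gating ran from Hoechst high-intensity objects versus normal cells, to healthy, pyknosed or fragmented nuclei among normal cells, to mitotic or apoptotic among pyknosed cells. Tubulin, mitochondrial-mass and membrane-permeability phenotypes are per cents of healthy-nucleus cells.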

Row | SMILES | Population Apoptotic (%) | Population Fragmented Nuclei (%) | Population Healthy Nuclei (%) | Population Hoechst High Intensity Objects (%) | Population Membrane Permeable-Phenotype (%) | Population Mitochondria Different-Phenotype (%) | Population Mitotic Cells (%) | Population Normal (%) | Population Pyknosed Nuclei (%) | Population Tubulin-Different-Phenotype (%)
1 | CC(/C=C1\SC(=S)N(CCCC(=O)Nc2ccc(C(=O)O)c(O)c2)C1=O)=C\c1ccccc1 | 94% and 100% | 26% and 12% | 64% and 80% | 3% and 4% | 4% and 3% | 1% and 2% | 5% and 0% | 96% and 95% | 8% and 7% | 3% and 0%
2 | CCOC(=O)c1cnn(-c2ccc(NC(=O)C(Cl)=C(Cl)Cl)cc2)c1C(F)(F)F | 35.29% and 57.89% | 2.52% and 2.35% | 88.92% and 86.47% | 0% | 0.57% and 2.72% | 0.85% and 4.76% | 64.71% and 42.11% | 100% | 8.56% and 11.18% | 0.57% and 0%

same assay, conditions: human, 12 h, 1 µM, compound concentration 1 uM

Row | SMILES | Total Cell Count
3 | CC(/C=C1\SC(=S)N(CCCC(=O)Nc2ccc(C(=O)O)c(O)c2)C1=O)=C\c1ccccc1 | 205 and 133
4 | CCOC(=O)c1cnn(-c2ccc(NC(=O)C(Cl)=C(Cl)Cl)cc2)c1C(F)(F)F | 397 and 170

same assay, conditions: human, 12 h, 10 µM, compound concentration 10 uM

Row | SMILES | Population Apoptotic (%) | Population Fragmented Nuclei (%) | Population Healthy Nuclei (%) | Population Hoechst High Intensity Objects (%) | Population Membrane Permeable-Phenotype (%) | Population Mitochondria Different-Phenotype (%) | Population Normal (%) | Population Pyknosed Nuclei (%) | Population Tubulin-Different-Phenotype (%) | Total Cell Count
5 | CC(/C=C1\SC(=S)N(CCCC(=O)Nc2ccc(C(=O)O)c(O)c2)C1=O)=C\c1ccccc1 | 91% and 72% | 28% and 16% | 61% and 72% | 3% and 0% | 12% and 4% | 2% and 1% | 96% and 100% | 9% and 10% | 4% and 5% | 241 and 101
6 | CCOC(=O)c1cnn(-c2ccc(NC(=O)C(Cl)=C(Cl)Cl)cc2)c1C(F)(F)F | 21.96% and 33.6% | 2.71% and 4.35% | 8.13% and 5.07% | 0% | 11.11% and 28.57% |  | 100% | 89.16% and 90.58% | 25.93% and 14.29% | 332 and 138

same assay, conditions: human, 12 h, 10 µM, compound concentration 10 uM

Row | SMILES | Population Mitotic Cells (%)
7 | CCOC(=O)c1cnn(-c2ccc(NC(=O)C(Cl)=C(Cl)Cl)cc2)c1C(F)(F)F | 78.04% and 66.4%

same assay, conditions: human, 24 h, 1 µM, compound concentration 1 uM

Row | SMILES | Population Apoptotic (%) | Population Fragmented Nuclei (%) | Population Healthy Nuclei (%) | Population Hoechst High Intensity Objects (%) | Population Membrane Permeable-Phenotype (%) | Population Mitochondria Different-Phenotype (%) | Population Normal (%) | Population Pyknosed Nuclei (%) | Population Tubulin-Different-Phenotype (%) | Total Cell Count
8 | CC(/C=C1\SC(=S)N(CCCC(=O)Nc2ccc(C(=O)O)c(O)c2)C1=O)=C\c1ccccc1 | 83% and 94% | 25% and 9% | 64% and 79% | 3% and 1% | 4% and 10% | 1% | 96% and 98% | 10% | 1% | 247 and 177
9 | CCOC(=O)c1cnn(-c2ccc(NC(=O)C(Cl)=C(Cl)Cl)cc2)c1C(F)(F)F | 36.07% and 39.02% | 1.33% and 1.84% | 87.12% and 79.26% | 0% | 0.43% and 0.58% | 0.43% and 4.07% | 100% | 11.55% and 18.89% | 0.22% and 0% | 528 and 217

same assay, conditions: human, 24 h, 1 µM, compound concentration 1 uM

Row | SMILES | Population Mitotic Cells (%)
10 | CCOC(=O)c1cnn(-c2ccc(NC(=O)C(Cl)=C(Cl)Cl)cc2)c1C(F)(F)F | 63.93% and 60.98%

same assay, conditions: human, 24 h, 10 µM, compound concentration 10 uM

Row | SMILES | Population Apoptotic (%) | Population Fragmented Nuclei (%) | Population Healthy Nuclei (%) | Population Hoechst High Intensity Objects (%) | Population Membrane Permeable-Phenotype (%) | Population Mitochondria Different-Phenotype (%) | Population Normal (%) | Population Pyknosed Nuclei (%) | Population Tubulin-Different-Phenotype (%) | Total Cell Count
11 | CC(/C=C1\SC(=S)N(CCCC(=O)Nc2ccc(C(=O)O)c(O)c2)C1=O)=C\c1ccccc1 | 88% and 53% | 26% and 16% | 64% and 72% | 2% and 0% | 7% | 3% and 6% | 97% and 100% | 8% and 11% | 3% and 6% | 298 and 111
12 | CCOC(=O)c1cnn(-c2ccc(NC(=O)C(Cl)=C(Cl)Cl)cc2)c1C(F)(F)F | 65.22% and 84.92% | 3.27% and 2.76% | 7.74% and 10.34% | 0% | 30.77% and 46.67% | 0% and 13.33% | 100% | 88.99% and 86.9% | 57.69% and 60% | 336 and 145

same assay, conditions: human, 24 h, 10 µM, compound concentration 10 uM

Row | SMILES | Population Mitotic Cells (%)
13 | CCOC(=O)c1cnn(-c2ccc(NC(=O)C(Cl)=C(Cl)Cl)cc2)c1C(F)(F)F | 34.78% and 15.08%

same assay, conditions: human, 48 h, 1 µM, compound concentration 1 uM

Row | SMILES | Population Apoptotic (%) | Population Fragmented Nuclei (%) | Population Healthy Nuclei (%) | Population Hoechst High Intensity Objects (%) | Population Membrane Permeable-Phenotype (%) | Population Mitochondria Different-Phenotype (%) | Population Normal (%) | Population Pyknosed Nuclei (%) | Population Tubulin-Different-Phenotype (%) | Total Cell Count
14 | CC(/C=C1\SC(=S)N(CCCC(=O)Nc2ccc(C(=O)O)c(O)c2)C1=O)=C\c1ccccc1 | 93% and 78% | 16% and 11% | 74% and 79% | 2% and 3% | 5% and 4% | 1% and 3% | 97% and 96% | 8% and 9% | 1% and 2% | 368 and 253
15 | CCOC(=O)c1cnn(-c2ccc(NC(=O)C(Cl)=C(Cl)Cl)cc2)c1C(F)(F)F | 48.86% and 64.44% | 5.03% and 2.12% | 85.95% and 84.24% | 0% | 1.31% and 2.52% | 0.12% and 2.16% | 100% | 9.03% and 13.64% | 1.07% and 1.44% | 975 and 330

same assay, conditions: human, 48 h, 1 µM, compound concentration 1 uM

Row | SMILES | Population Mitotic Cells (%)
16 | CCOC(=O)c1cnn(-c2ccc(NC(=O)C(Cl)=C(Cl)Cl)cc2)c1C(F)(F)F | 51.14% and 35.56%

same assay, conditions: human, 48 h, 10 µM, compound concentration 10 uM

Row | SMILES | Population Apoptotic (%) | Population Fragmented Nuclei (%) | Population Healthy Nuclei (%) | Population Hoechst High Intensity Objects (%) | Population Membrane Permeable-Phenotype (%) | Population Mitochondria Different-Phenotype (%) | Population Normal (%) | Population Pyknosed Nuclei (%) | Population Tubulin-Different-Phenotype (%) | Total Cell Count
17 | CC(/C=C1\SC(=S)N(CCCC(=O)Nc2ccc(C(=O)O)c(O)c2)C1=O)=C\c1ccccc1 | 97% and 82% | 19% and 16% | 68% and 73% | 2% and 1% | 6% and 4% | 2% and 1% | 97% and 98% | 12% and 10% | 4% and 0% | 396 and 170
18 | CCOC(=O)c1cnn(-c2ccc(NC(=O)C(Cl)=C(Cl)Cl)cc2)c1C(F)(F)F | 86.63% and 98.18% | 2.51% and 10.64% | 38.87% and 50.35% | 0% | 8.06% and 23.94% | 11.29% and 15.49% | 100% | 58.62% and 39.01% | 66.94% and 47.89% | 319 and 141
